Laboratory results published in ChEMBL document CHEMBL2177013, “Synthesis and biological evaluation of tylophorine-derived dibenzoquinolines as orally active agents: exploration of the role of tylophorine e ring on biological activity” (J Med Chem, 2012).

Tests used:
[1] = tested on: NUGC-3; test: Growth inhibition of human NUGC3 cells; type: functional
Summary of the method: (§1)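 Cells seeded per well: NUGC-3 4500, HONE-1 6000, MCF-7 6500, NCI-H460 2500, HepG2 10000, A549 5000; A549 grown in RPMI 1640 with 2 g/L NaHCO₃, 2 mM L-glutamine and 10% FBS. GI₅₀ = concentration giving 50% growth inhibition, mean of at least three experiments each in duplicate. Paclitaxel served as positive control.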

[2] = Growth inhibition of human HONE1 cells; type: functional; summary of the method: as §1
[3] = tested on: NCI-H460; test: Growth inhibition of human NCI-H460 cells; type: functional; summary of the method: as §1
[4] = tested on: MCF7; test: Growth inhibition of human MCF7 cells; type: functional; summary of the method: as §1
[5] = tested on: A549; test: Growth inhibition of human A549 cells; type: functional; summary of the method: as §1
[6] = tested on: HepG2; test: Growth inhibition of human HepG2 cells; type: functional; summary of the method: as §1
[7] = tested on: Transmissible gastroenteritis virus; test: Antiviral activity against Transmissible gastroenteritis virus infected in ST cells pre-treated 2 hrs before virus infection measured 6 hrs post virus infection by immunofluorescent assay; type: functional, organism-based; conditions: Alphacoronavirus 1, ST
Summary of the method: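 ST cells, with or without 2 h compound pretreatment (10 concentrations), infected with TGEV at MOI 10. Immunofluorescence with anti-spike and anti-nucleocapsid antibodies at 6 hpi. EC50 from dose–response curves, mean of at least three experiments, each in duplicate.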

[8] = Cytotoxicity against mouse RAW264.7 cells; type: cell-based
Summary of the method: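 RAW264.7 cells stimulated with LPS/IFNγ and compound-treated in parallel with the NO assay; CC50 taken as concentration giving 50% inhibition of cell growth. Mean of at least three experiments, each in duplicate.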

[9] = tested on: RAW264.7; test: Antiinflammatory activity in mouse RAW264.7 cells assessed as inhibition of LPS-induced nitric oxide production incubated for 18 hrs by nitrate/nitrite assay; type: functional, cell-based; conditions: RAW264.7, 18 h
Summary of the method: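 RAW264.7 seeded 65000 cells/well, cultured 24 h, then medium replaced with complete medium containing IFNγ (20 ng/mL)/LPS (5 μg/mL) plus compound at various concentrations for 18 h; nitric oxide measured by Nitrate/Nitrite kit. EC50 as mean of at least three experiments, each in duplicate.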

SMILES | GI50 [1] [nM] | GI50 [2] [nM] | GI50 [3] [nM] | GI50 [4] [nM] | GI50 [5] [nM] | GI50 [6] [nM] | EC50 [7] [nM] | CC50 [8] [nM] | EC50 [9] [nM]
COc1cc2c3c(c4cc(OC)c(OC)c(OC)c4c2cc1OC)CCN(C(C)C)C3 | 640 | 1120 | 570 | 720 | 760 | 1610 | 780 |  | 
COc1cc2c3c(c4cc(OC)c(OC)cc4c2cc1OC)CN(C1C=CCCC1)CC3 (centres undefined) | 1880 | 2530 | 2300 | 2210 | 1920 | 3640 | 2990 |  | 
CCCCN1CCc2c(c3cc(OC)c(OC)cc3c3c(OC)c(OC)c(OC)cc23)C1 | 2540 | 4060 | 2680 | 3190 | 3010 | 5010 | 2920 |  | 
COc1cc2c3c(c4cc(OC)c(OC)cc4c2cc1OC)CN(CC1OCCO1)CC3 | 19100 | 22100 | 18500 | 22400 | 31500 | 41000 | > 50000 |  | 
COc1cc2c3c(c4cc(OC)c(OC)cc4c2cc1OC)C(O)CN(C(C)C)C3 (centres undefined) | 870 | 1710 | 1070 | 1210 | 1230 | 1860 | 2740 | > 4000 | 2050
COc1cc2c3c(c4cc(OC)c(OC)cc4c2cc1OC)CN(CCCO)CC3 | 6630 | 16600 | 9410 | 7140 | 5470 | 16900 | 19300 |  | 
CCCCN1CCc2c(c3cc(OC)c(OC)cc3c3cc(OC)ccc23)C1 | 3990 | 4770 | 3510 | 4730 | 2390 | 4040 | 5600 |  | 
CCCN1CCc2c(c3cc(OC)c(OC)cc3c3cc(OC)ccc23)C1 | 430 | 770 | 260 | 420 | 470 | 480 | 680 |  | 
CCC(C)N1CCc2c(c3cc(OC)c(OC)cc3c3cc(OC)c(OC)cc23)C1 (centres undefined) | 440 | 1150 | 450 | 400 | 530 | 510 | 730 |  | 
COc1cc2c3c(c4cc(OC)c(OC)cc4c2cc1OC)CN(CCCOC1CCCCO1)CC3 (centres undefined) | 8220 | 9650 | 7490 | 9800 | 3780 | 14000 | 30800 |  | 
COc1cc2c3c(c4cc(OC)c(OC)cc4c2cc1OC)CN(CC(C)C)CC3 | 1040 | 1720 | 870 | 910 | 1320 | 1810 | 1360 |  | 
CCCN1Cc2c(c3ccc(OC)cc3c3cc(OC)c(OC)cc23)C(O)C1 (centres undefined) | 110 | 140 | 50 | 110 | 50 | 110 | 120 |  | 
CCCN1CCc2c(c3ccc(OC)cc3c3cc(OC)c(OC)cc23)C1 | 2940 | 3310 | 2400 | 2830 | 2950 | 3170 | 8680 |  | 
CCCN1CCc2c(c3cc(OC)ccc3c3c(OC)c(OC)ccc23)C1 | 3720 | 4750 | 3760 | 4110 | 3670 | 6290 | 2630 |  | 
CCCN1Cc2c(c3cc(OC)c(OC)cc3c3cc(OC)c(OC)cc23)C(O)C1 (centres undefined) | 730 | 1740 | 1080 | 1020 | 1190 | 1680 | 670 | > 4000 | 2200
CCCN1Cc2c(c3cc(OC)c(OC)c(OC)c3c3cc(OC)c(OC)cc23)C(O)C1 (centres undefined) | 490 | 820 | 590 | 590 | 820 | 830 | 660 |  | 
CCCCN1Cc2c(c3ccc(OC)cc3c3cc(OC)c(OC)cc23)C(O)C1 (centres undefined) | 1860 | 3000 | 1480 | 2330 | 1320 | 1850 | 2920 |  | 
COc1cc2c3c(c4cc(OC)c(OC)cc4c2cc1OC)CN(CCCN)CC3 | 10300 | 21100 | 11700 | 15300 | 6040 | 36900 | 23400 |  | 
CCCN1CCc2c(c3cc(OC)c(OC)cc3c3c(OC)c(OC)c(OC)cc23)C1 | 540 | 960 | 490 | 620 | 790 | 860 | 770 |  | 
CCN1CCc2c(c3cc(OC)c(OC)cc3c3c(OC)c(OC)c(OC)cc23)C1 | 1700 | 1990 | 870 | 1180 | 1410 | 2500 | 1140 |  | 
CCCCCN1CCc2c(c3cc(OC)c(OC)cc3c3cc(OC)c(OC)cc23)C1 | 7670 | 6200 | 6110 | 9510 |  | 8050 | 6530 |  | 
COc1cc2c3c(c4cc(OC)c(OC)cc4c2cc1OC)CN(CCCNC(=O)OC(C)(C)C)CC3 | 3400 | 4520 | 2890 | 3350 | 3550 | 4150 | 1030 |  | 
CCN1CCc2c(c3cc(OC)ccc3c3cc(OC)c(OC)cc23)C1 | 3480 | 4870 | 3390 | 3120 | 4380 | 4010 | 14200 |  | 
CC(=O)O[C@H]1C(=O)[C@@]2(C)[C@H]([C@H](OC(=O)c3ccccc3)[C@]3(O)C[C@H](OC(=O)[C@H](O)[C@@H](NC(=O)c4ccccc4)c4ccccc4)C(C)=C1C3(C)C)[C@]1(OC(C)=O)CO[C@@H]1C[C@@H]2O [PACLITAXEL] | 20 | 20 | 30 | 30 | 60 | 180 |  |  | 
COc1cc2c3c(c4cc(OC)c(OC)cc4c2cc1OC)CN(CCC1OCCO1)CC3 | 4950 | 6130 | 4150 | 4600 | 4820 | 6490 | 31900 |  | 
CCCN1CCc2c(c3cc(OC)ccc3c3cc(OC)c(OC)cc23)C1 | 4630 | 5560 | 3820 | 3750 | 4640 | 4480 | 8910 |  | 
